Data reported in ChEMBL document CHEMBL1133697, “New selective and potent 5-HT(1B/1D) antagonists: chemistry and pharmacological evaluation of N-piperazinylphenyl biphenylcarboxamides and biphenylsulfonamides” (J Med Chem, 2000).

How the values were obtained:
[1] = target: 5-hydroxytryptamine receptor 1B (Rattus norvegicus, UniProt P28564); assay: Inhibition affinity against 5-HT-1B receptor in rat frontal cortex using radio binding assay; type: tissue-based
[2] = Partition coefficient (logD7.4); settings: octanol/water, pH 7.4
[3] = target: Sodium-dependent serotonin transporter (Homo sapiens, UniProt P31645); assay: Inhibition of 5-hydroxytryptamine reuptake
[4] = Partition coefficient (logP); settings: octanol/water
[5] = target: T1, 5-hydroxytryptamine receptor 1A (Rattus norvegicus, UniProt P19327); assay: Inhibition activity against 5-hydroxytryptamine 1A receptor in rat hippocampus membranes using radio binding assays; type: cell membranes, Membrane
T1 sequence (P19327 whole entry): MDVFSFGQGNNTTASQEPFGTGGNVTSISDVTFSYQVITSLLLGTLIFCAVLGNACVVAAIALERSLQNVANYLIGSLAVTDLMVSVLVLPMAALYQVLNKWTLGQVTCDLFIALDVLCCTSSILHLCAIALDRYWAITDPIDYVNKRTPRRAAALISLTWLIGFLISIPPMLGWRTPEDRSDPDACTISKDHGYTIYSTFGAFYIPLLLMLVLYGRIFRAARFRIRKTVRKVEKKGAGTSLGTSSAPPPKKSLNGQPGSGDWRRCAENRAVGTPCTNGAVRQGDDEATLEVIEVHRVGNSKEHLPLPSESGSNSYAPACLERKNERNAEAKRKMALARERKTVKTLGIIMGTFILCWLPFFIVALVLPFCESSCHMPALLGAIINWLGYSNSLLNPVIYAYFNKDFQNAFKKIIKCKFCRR
Procedure, shortened: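 Displacement of 0.5 nM [3H]8-OH-DPAT from 5-HT1A sites in rat hippocampal membranes, following a previously reported method. IC50 in nM, mean of at least 3 determinations ±SEM unless indicated otherwise.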

[6] = target: Serotonin (5-HT) receptor (Homo sapiens) (UniProt P30939+P41595+Q13639+P28222+P46098+P08908+P28221+P28223+P28335+P28566+P34969+P50406+P47898+A5X5Y0+O95264+Q70Z44+Q8WXA8); assay: 5-hydroxytryptamine level in K+ induced 5-hydroxytryptamine release in guinea pig cortex.; type: functional, tissue-based; settings: Cavia porcellus, target entry is the homologue from another species
Procedure, shortened: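 Guinea pig (male Dunkin-Hartley) cerebral cortex slices loaded with [3H]5-HT for 30 min, then superfused with oxygenated Krebs solution. Two 4-min 30 mM K+ pulses at 68 and 108 min (S1, S2). Sumatriptan 3 µM, alone or with test compound at 30 nM, 300 nM or 3 µM, given before and during S2. Tabulated value is at 300 nM, reported as % of control S2/S1 ratio; mean (SEM) of 3-4 determinations.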

[7] = pA2 value for the effect in RSV model.; type: functional
Procedure, shortened: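 Isolated rabbit saphenous vein segments were held in organ baths and given two cumulative sumatriptan concentration-response curves. The second curve was run after 60 min incubation with antagonist or vehicle. Apparent pA2 was derived from a single antagonist concentration in at least three preparations.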

Sequence of 5-hydroxytryptamine receptor 1B (P28564 whole entry): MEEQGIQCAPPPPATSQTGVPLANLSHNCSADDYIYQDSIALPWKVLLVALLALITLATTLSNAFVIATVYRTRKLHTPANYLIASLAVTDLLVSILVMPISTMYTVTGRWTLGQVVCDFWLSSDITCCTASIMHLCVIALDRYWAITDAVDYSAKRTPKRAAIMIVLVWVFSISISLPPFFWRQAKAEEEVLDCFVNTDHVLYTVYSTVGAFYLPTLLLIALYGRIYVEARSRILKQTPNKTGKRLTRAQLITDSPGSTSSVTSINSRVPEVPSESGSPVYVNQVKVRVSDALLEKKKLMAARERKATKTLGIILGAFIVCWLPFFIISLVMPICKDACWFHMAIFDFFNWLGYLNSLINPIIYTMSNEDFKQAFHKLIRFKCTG
Sequence of Sodium-dependent serotonin transporter (P31645 whole entry): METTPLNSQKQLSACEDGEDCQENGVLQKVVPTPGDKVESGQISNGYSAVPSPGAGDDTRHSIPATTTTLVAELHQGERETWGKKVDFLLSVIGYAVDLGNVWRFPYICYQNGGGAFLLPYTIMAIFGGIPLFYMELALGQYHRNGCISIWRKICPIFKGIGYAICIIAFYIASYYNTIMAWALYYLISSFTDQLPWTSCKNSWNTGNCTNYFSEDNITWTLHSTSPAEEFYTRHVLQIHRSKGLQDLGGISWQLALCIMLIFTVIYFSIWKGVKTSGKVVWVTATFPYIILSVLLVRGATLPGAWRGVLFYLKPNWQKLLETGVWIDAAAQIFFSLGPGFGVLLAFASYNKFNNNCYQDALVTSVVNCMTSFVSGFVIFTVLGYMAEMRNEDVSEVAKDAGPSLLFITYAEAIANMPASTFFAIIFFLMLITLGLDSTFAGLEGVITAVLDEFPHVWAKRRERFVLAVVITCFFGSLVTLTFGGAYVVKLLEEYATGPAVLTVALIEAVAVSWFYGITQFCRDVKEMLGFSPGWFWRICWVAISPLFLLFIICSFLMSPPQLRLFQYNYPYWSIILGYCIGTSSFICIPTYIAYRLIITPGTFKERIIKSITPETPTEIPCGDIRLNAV

`Cc1nc(-c2ccc(-c3ccc(C(=O)Nc4ccc(OS(=O)(=O)C(F)(F)F)c(N5CCN(C)CC5)c4)cc3)c(C)c2)no1` gave an IC50 [1] of 700 nM, a logD [2] of 5.64 and an IC50 [3] of over 1000 nM. For the same compound, the logP [4] was 6.06 and the IC50 [5] was over 10000 nM.
In the case of `COc1ccc(NC(=O)c2ccc(-c3ccc(C(=N)N)cc3C)cc2)cc1N1CCN(C)CC1`, the Control [6] is reported as 155%, the IC50 [1] is reported as 0.5 nM and the logD [2] is reported as -0.35. The pA2 [7] was 9.6, the IC50 [3] was 407 nM and the logP [4] was 3.61. The IC50 [5] was 23 nM.
In the case of `Cc1nc(-c2ccc(-c3ccc(C(=O)Nc4ccc(O)c(N5CCN(C)CC5)c4)cc3)c(C)c2)no1`, the Control [6] is reported as 122%, the IC50 [1] is reported as 7.3 nM and the logD [2] is reported as 3.91. It also gave a pA2 [7] of 7.3, an IC50 [3] of over 1000 nM and a logP [4] of 4.33. For the same compound, the IC50 [5] was over 1000 nM.
With `COc1ccc(NC(=O)c2ccc(-c3ccc(C(N)=O)cc3C)cc2)cc1N1CCN(C)CC1` the Control [6] was 162%, the IC50 [1] was 1.3 nM and the logD [2] was 3.18. It also gave a pA2 [7] of 10, an IC50 [3] of over 1000 nM and a logP [4] of 3.6. It also gave an IC50 [5] of 57 nM.
Work on `Cc1nnc(-c2ccc(-c3ccc(C(=O)Nc4ccc(OS(C)(=O)=O)c(N5CCN(C)CC5)c4)cc3)c(C)c2)o1` yielded a Control [6] of 166%, an IC50 [1] of 70 nM and a logD [2] of 2.96. For the same compound, the pA2 [7] was 8.3, the IC50 [3] was 3800 nM and the logP [4] was 3.38. It also gave an IC50 [5] of 7000 nM.
Work on `COc1ccc(NC(=O)c2ccc(-c3ccc(-c4noc(C)n4)cc3C)cc2)cc1N1CCN(C)CC1` [GR-127935] yielded an IC50 [1] of 1.6 nM, a logD [2] of 4.48 and a pA2 [7] of 9.9. It also gave an IC50 [3] of 1000 nM, a logP [4] of 4.9 and an IC50 [5] of 425 nM.
In the case of `Cc1nc(-c2ccc(-c3ccc(C(=O)N4CCc5cc6c(cc54)C4(CCN(C)CC4)CO6)cc3)c(C)c2)no1` [SB-224289], the Control [6] is reported as 134%, the IC50 [1] is reported as 2 nM and the logD [2] is reported as 4.64. It also gave a pA2 [7] of 7.4, an IC50 [3] of 4700 nM and a logP [4] of 6.29.
With `COc1ccc(NS(=O)(=O)c2ccc(-c3ccc(-c4nnc(C)o4)cc3C)cc2)cc1N1CCN(C)CC1` the Control [6] was 155%, the IC50 [1] was 60 nM and the logD [2] was 3.6. The pA2 [7] was 7, the IC50 [3] was over 1000 nM and the logP [4] was 4.04. For the same compound, the IC50 [5] was 700 nM.
Compound `Cc1nc(-c2ccc(-c3ccc(C(=O)Nc4ccc(OCCF)c(N5CCN(C)CC5)c4)cc3)c(C)c2)no1` has a Control [6] of 107%, an IC50 [1] of 10 nM and a logD [2] of 4.91. The pA2 [7] was 8.3, the IC50 [3] was 900 nM and the logP [4] was 5.33. The IC50 [5] was 5000 nM.
Compound `COc1ccc(NC(=O)c2ccc(-c3ccc(-c4nnc(C)o4)cc3C)cc2)cc1N1CCN(C)CC1` has a Control [6] of 147%, an IC50 [1] of 0.93 nM and a pA2 [7] of 9.1. For the same compound, the IC50 [3] was over 1000 nM and the IC50 [5] was over 1000 nM.
`Cc1nnc(-c2ccc(-c3ccc(C(=O)Nc4ccc(O)c(N5CCN(C)CC5)c4)cc3)c(C)c2)o1` showed a Control [6] of 147%, an IC50 [1] of 6.3 nM and a logD [2] of 3.12. The pA2 [7] was 8, the IC50 [3] was 4700 nM and the logP [4] was 3.54. The IC50 [5] was over 100 nM.
